Data: ChEMBL document CHEMBL4330069, “Boosting the efficacy of anti-MRSA β-lactam antibiotics via an easily accessible, non-cytotoxic and orally bioavailable FtsZ inhibitor” (Eur J Med Chem, 2019)
≈ marks a conversion by molar mass, not a printed value.

Legend:
Staphylococcus aureus [1] = experiment: Synergistic antibacterial activity against multidrug-resistant Staphylococcus aureus isolate 774 in presence of cefuroxime by broth microdilution assay; format: functional
Staphylococcus aureus [2] = experiment: Antibacterial activity against Staphylococcus aureus ATCC 29213 harboring FtsZ 64 mutation after 20 hrs; format: functional; settings: ATCC 29213, 20 h
Summary of the method: (§1)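 Broth microdilution MIC per CLSI guidelines, compounds dissolved in DMSO. Resistant mutants were selected by serial passage of ATCC 29213 in LB at 37 °C with shaking at 250 rpm. Each 20 h culture started at half the MIC, and the concentration was doubled at each transfer. Growth inhibition was read by eye, in duplicate.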

Staphylococcus aureus [3] = experiment: Antibacterial activity against multidrug-resistant Staphylococcus aureus isolate 3589 by broth microdilution assay; format: functional
Summary of the method: (§2)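 Broth microdilution MIC per CLSI guidelines against clinical MRSA isolates, for β-lactams and test compound alone and in combination. Compounds were dissolved in DMSO. Growth was read by eye, in duplicate. FIC index = FIC(compound) + FIC(drug); synergy defined as FIC index ≤0.5.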

Staphylococcus aureus [4] = experiment: Synergistic antibacterial activity against multidrug-resistant Staphylococcus aureus isolate 2895 assessed as fractional Inhibitory concentration index in presence of amoxicillin by broth microdilution assay; format: functional
Staphylococcus aureus [5] = experiment: Antibacterial activity against multidrug-resistant Staphylococcus aureus isolate 2516 by broth microdilution assay; format: functional; summary of the method: as §2
Staphylococcus aureus [6] = experiment: Synergistic antibacterial activity against multidrug-resistant Staphylococcus aureus isolate 774 in presence of cloxacillin by broth microdilution assay; format: functional
Staphylococcus aureus [7] = experiment: Synergistic antibacterial activity against multidrug-resistant Staphylococcus aureus isolate 1717 assessed as fractional Inhibitory concentration index in presence of amoxicillin by broth microdilution assay; format: functional
Summary of the method: (§3)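 CLSI broth microdilution run on clinical MRSA isolates with each β-lactam alone, the test agent alone, and the two combined; agents dissolved in DMSO. Growth inhibition was read by eye. FIC index = FIC(compound) + FIC(β-lactam), where each FIC is the MIC in combination divided by the MIC alone. An index ≤0.5 was taken as synergy.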

Staphylococcus aureus [8] = experiment: Synergistic antibacterial activity against multidrug-resistant Staphylococcus aureus isolate 200 assessed as fractional Inhibitory concentration index in presence of cloxacillin by broth microdilution assay; format: functional; summary of the method: as §3
Staphylococcus aureus [9] = experiment: Antibacterial activity against multidrug-resistant Staphylococcus aureus isolate 200 by broth microdilution assay; format: functional; summary of the method: as §2
Staphylococcus aureus [10] = experiment: Synergistic antibacterial activity against multidrug-resistant Staphylococcus aureus isolate 1136 in presence of cefuroxime by broth microdilution assay; format: functional
Summary of the method: (§4)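 Clinical MRSA isolate panel; compound and β-lactam tested alone and in combination by CLSI broth microdilution, compounds dissolved in DMSO, growth inhibition scored by eye, run in duplicate. FIC index = FIC(compound) + FIC(drug), each the MIC in combination divided by the MIC alone; an index ≤ 0.5 was called synergy.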

Staphylococcus aureus [11] = experiment: Synergistic antibacterial activity against multidrug-resistant Staphylococcus aureus isolate 3332 in presence of cloxacillin by broth microdilution assay; format: functional
Summary of the method: (§5)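 CLSI broth microdilution on clinical MRSA isolates. MICs were measured for the β-lactam alone, the test agent alone and the two combined. Compounds were dissolved in DMSO, and growth inhibition was scored by eye. FIC index is the sum, over both agents, of MIC in combination divided by MIC alone. An FIC index ≤0.5 was taken as synergy.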

Staphylococcus aureus [12] = experiment: Synergistic antibacterial activity against multidrug-resistant Staphylococcus aureus isolate 85 in presence of meropenem by broth microdilution assay; format: functional
Staphylococcus aureus [13] = experiment: Synergistic antibacterial activity against multidrug-resistant Staphylococcus aureus isolate 757 in presence of methicillin by broth microdilution assay; format: functional
Staphylococcus aureus [14] = experiment: Synergistic antibacterial activity against multidrug-resistant Staphylococcus aureus isolate 2919 assessed as fractional Inhibitory concentration index in presence of cefuroxime by broth microdilution assay; format: functional
Staphylococcus aureus [15] = experiment: Synergistic antibacterial activity against multidrug-resistant Staphylococcus aureus isolate 2973 in presence of amoxicillin by broth microdilution assay; format: functional; summary of the method: as §5
Staphylococcus aureus [16] = experiment: Synergistic antibacterial activity against multidrug-resistant Staphylococcus aureus isolate 1344 in presence of methicillin by broth microdilution assay; format: functional; summary of the method: as §4
Staphylococcus aureus [17] = experiment: Synergistic antibacterial activity against multidrug-resistant Staphylococcus aureus isolate 1402 assessed as fractional Inhibitory concentration index in presence of meropenem by broth microdilution assay; format: functional; summary of the method: as §3
Staphylococcus aureus [18] = experiment: Synergistic antibacterial activity against multidrug-resistant Staphylococcus aureus isolate 2490 assessed as fractional Inhibitory concentration index in presence of amoxicillin by broth microdilution assay; format: functional; summary of the method: as §3
Staphylococcus aureus [19] = experiment: Antibacterial activity against multidrug-resistant Staphylococcus aureus ATCC 43300 infected in BALB/C mouse assessed as mouse survival at 50 mg/kg, ip bid measured on day 4 post infection (reference value: 50%); format: functional
Staphylococcus aureus [20] = experiment: Synergistic antibacterial activity against multidrug-resistant Staphylococcus aureus isolate 231 in presence of amoxicillin by broth microdilution assay; format: functional; summary of the method: as §4
Staphylococcus aureus [21] = experiment: Synergistic antibacterial activity against multidrug-resistant Staphylococcus aureus isolate 1717 in presence of cefuroxime by broth microdilution assay; format: functional; summary of the method: as §4
Staphylococcus aureus [22] = experiment: Synergistic antibacterial activity against multidrug-resistant Staphylococcus aureus isolate 231 assessed as fractional Inhibitory concentration index in presence of amoxicillin by broth microdilution assay; format: functional; summary of the method: as §3
[23] = Tmax in Sprague-Dawley rat at 50 mg/kg, po by UPLC-MS/MS analysis; format: ADME, organism-based; settings: in vivo
Staphylococcus aureus [24] = experiment: Antibacterial activity against multidrug-resistant Staphylococcus aureus isolate 2490 by broth microdilution assay; format: functional; summary of the method: as §2
Staphylococcus aureus [25] = experiment: Antibacterial activity against multidrug-resistant Staphylococcus aureus isolate 2901 by broth microdilution assay; format: functional; summary of the method: as §2
Staphylococcus aureus [26] = experiment: Synergistic antibacterial activity against multidrug-resistant Staphylococcus aureus isolate 231 assessed as fractional Inhibitory concentration index in presence of meropenem by broth microdilution assay; format: functional; summary of the method: as §3
Staphylococcus aureus [27] = experiment: Synergistic antibacterial activity against multidrug-resistant Staphylococcus aureus isolate 2895 assessed as fractional Inhibitory concentration index in presence of meropenem by broth microdilution assay; format: functional
Staphylococcus aureus [28] = experiment: Synergistic antibacterial activity against multidrug-resistant Staphylococcus aureus isolate 1402 in presence of cloxacillin by broth microdilution assay; format: functional; summary of the method: as §4
Staphylococcus aureus [29] = experiment: Synergistic antibacterial activity against multidrug-resistant Staphylococcus aureus isolate 2728 in presence of amoxicillin by broth microdilution assay; format: functional; summary of the method: as §5
Staphylococcus aureus [30] = experiment: Synergistic antibacterial activity against multidrug-resistant Staphylococcus aureus isolate 1344 in presence of meropenem by broth microdilution assay; format: functional; summary of the method: as §4
Staphylococcus aureus [31] = experiment: Synergistic antibacterial activity against multidrug-resistant Staphylococcus aureus isolate 2973 in presence of cefuroxime by broth microdilution assay; format: functional; summary of the method: as §5
Staphylococcus aureus [32] = experiment: Synergistic antibacterial activity against multidrug-resistant Staphylococcus aureus isolate 254 assessed as fractional Inhibitory concentration index in presence of cloxacillin by broth microdilution assay; format: functional
Staphylococcus aureus [33] = experiment: Synergistic antibacterial activity against multidrug-resistant Staphylococcus aureus isolate 3580 assessed as fractional Inhibitory concentration index in presence of amoxicillin by broth microdilution assay; format: functional
Staphylococcus aureus [34] = experiment: Synergistic antibacterial activity against multidrug-resistant Staphylococcus aureus isolate 1402 assessed as fractional Inhibitory concentration index in presence of methicillin by broth microdilution assay; format: functional; summary of the method: as §3
Staphylococcus aureus [35] = experiment: Synergistic antibacterial activity against multidrug-resistant Staphylococcus aureus isolate 2224 in presence of methicillin by broth microdilution assay; format: functional; summary of the method: as §4
Staphylococcus aureus [36] = experiment: Antibacterial activity against multidrug-resistant Staphylococcus aureus isolate 256 by broth microdilution assay; format: functional; summary of the method: as §2
Staphylococcus aureus [37] = experiment: Antibacterial activity against Staphylococcus aureus ATCC 29213 harboring FtsZ 128 mutation after 20 hrs; format: functional; settings: ATCC 29213, 20 h; summary of the method: as §1

CCCCCCCCCNc1ccc(F)c(C(N)=O)c1F
MIC (Staphylococcus aureus [1]): 2 µg/mL | MIC (Staphylococcus aureus [2]): 64 µg/mL (≈ 214 µM) | MIC (Staphylococcus aureus [3]): 8 µg/mL (≈ 26.8 µM) | fractional inhibitory concentration index (FICI) (Staphylococcus aureus [4]): 1.1 | MIC (Staphylococcus aureus [5]): 32 µg/mL (≈ 107 µM) | MIC (Staphylococcus aureus [6]): 1 µg/mL | fractional inhibitory concentration index (FICI) (Staphylococcus aureus [7]): 1.1 | fractional inhibitory concentration index (FICI) (Staphylococcus aureus [8]): 1 | MIC (Staphylococcus aureus [9]): 1020 µg/mL (≈ 3430 µM) | MIC (Staphylococcus aureus [10]): 2 µg/mL | MIC (Staphylococcus aureus [11]): 2 µg/mL | MIC (Staphylococcus aureus [12]): 8 µg/mL | MIC (Staphylococcus aureus [13]): 4 µg/mL | fractional inhibitory concentration index (FICI) (Staphylococcus aureus [14]): 0.3 | MIC (Staphylococcus aureus [15]): 8 µg/mL | MIC (Staphylococcus aureus [16]): 4 µg/mL | fractional inhibitory concentration index (FICI) (Staphylococcus aureus [17]): 5 | fractional inhibitory concentration index (FICI) (Staphylococcus aureus [18]): 0.6 | Activity (Staphylococcus aureus [19]): 40% | MIC (Staphylococcus aureus [20]): 4 µg/mL | MIC (Staphylococcus aureus [21]): 2 µg/mL | fractional inhibitory concentration index (FICI) (Staphylococcus aureus [22]): 0.5 | Tmax [23]: 2 h | MIC (Staphylococcus aureus [24]): 16 µg/mL (≈ 53.6 µM) | MIC (Staphylococcus aureus [25]): 512 µg/mL (≈ 1720 µM) | fractional inhibitory concentration index (FICI) (Staphylococcus aureus [26]): 0.6 | fractional inhibitory concentration index (FICI) (Staphylococcus aureus [27]): 2.1 | MIC (Staphylococcus aureus [28]): 1 µg/mL | MIC (Staphylococcus aureus [29]): 8 µg/mL | MIC (Staphylococcus aureus [30]): 16 µg/mL | MIC (Staphylococcus aureus [31]): 4 µg/mL | fractional inhibitory concentration index (FICI) (Staphylococcus aureus [32]): 0.2 | fractional inhibitory concentration index (FICI) (Staphylococcus aureus [33]): 0.3 | fractional inhibitory concentration index (FICI) (Staphylococcus aureus [34]): 0.6 | MIC (Staphylococcus aureus [35]): 2 µg/mL | MIC (Staphylococcus aureus [36]): 1020 µg/mL (≈ 3430 µM) | MIC (Staphylococcus aureus [37]): 128 µg/mL (≈ 429 µM)
